Test results taken from ChEMBL document CHEMBL2417407, “Regioselective synthesis of phenanthrenes and evaluation of their anti-oxidant based anti-inflammatory potential” (Eur J Med Chem, 2013).
≈ marks a conversion by molar mass, not a printed value.

Assays:
[1] = test system: THP-1; assay: Cytotoxicity against human THP1 cells assessed as cell viability at 100 uM after 24 hrs by CCK-8 assay relative to untreated control; format: cell-based; conditions: thp-1, 24 h
Procedure, shortened: (§1)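 THP-1 cells were seeded at 2 × 10⁵ cells/well and exposed to compound in serum-free medium for 24 h at 37 °C under 5% CO2. CCK-8 reagent was then added for 2 h and absorbance was read at 450 nm. Relative viability was calculated as absorbance of treated cells divided by absorbance of untreated cells. Triplicates, two independent experiments.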

[2] = test system: Radical scavenging activity; assay: Antioxidant activity assessed as DPPH free radical scavenging activity after 30 mins; format: functional
Procedure, shortened: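 Compound solution was mixed with 316 µM DPPH solution, giving final compound concentrations of 1, 5, 12.5, 25, 50 and 100 µg/mL. The mixture was shaken 1 min and incubated at 37 °C for 30 min. Absorbance was read at 517 nm and percent scavenging was calculated as [1 − (A1 − A2)/A0] × 100.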

[3] = test system: THP-1; assay: Cytotoxicity against human THP1 cells assessed as cell viability at 1 uM after 24 hrs by CCK-8 assay relative to untreated control; format: cell-based; conditions: thp-1, 24 h; procedure, shortened: as §1
[4] = test system: THP-1; assay: Cytotoxicity against human THP1 cells assessed as cell viability at 10 uM after 24 hrs by CCK-8 assay relative to untreated control; format: cell-based; conditions: thp-1, 24 h; procedure, shortened: as §1
[5] = Antioxidant activity assessed as ABTS free radical scavenging activity after 1 min; format: functional
Procedure, shortened: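 ABTS radical cation was generated from 7 mM ABTS stock and 2.45 mM potassium persulfate (final) left 16 h in the dark at room temperature. Working solution (1.0 mL) was added to the compound in methanol, giving final 1–100 µg/mL. Absorbance at 734 nm was read after exactly 1 min. Percent scavenging was calculated from absorbances as in the DPPH assay.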

[6] = test system: THP-1; assay: Antiinflammatory activity in human THP1 cells assessed as inhibition of LPS-stimulated TNF-alpha release at 10 uM incubated for 1 hr prior to LPS challenge measured after 24 hrs by sandwich ELISA relative to untreated control; format: functional
Procedure, shortened: (§2)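 THP-1 cells were grown in RPMI 1640 with 10% heat-inactivated FBS, 1% non-essential amino acids, 1% glutamine, penicillin and streptomycin at 37 °C under 5% CO2. They were seeded at 2 × 10⁵ cells/well and pretreated with compound for 1 h in serum-free medium. LPS (E. coli O55:B5, 250 ng/mL) was then added for 24 h at 37 °C. Supernatant TNF-α was measured by sandwich ELISA, with LPS-stimulated cells taken as 0% inhibition. Triplicates, two independent experiments.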

[7] = test system: THP-1; assay: Cytotoxicity against human THP1 cells assessed as cell viability at 50 uM after 24 hrs by CCK-8 assay relative to untreated control; format: cell-based; conditions: thp-1, 24 h; procedure, shortened: as §1
[8] = test system: THP-1; assay: Antiinflammatory activity in human THP1 cells assessed as inhibition of LPS-stimulated TNF-alpha release at 1 uM incubated for 1 hr prior to LPS challenge measured after 24 hrs by sandwich ELISA relative to untreated control; format: functional; procedure, shortened: as §2
[9] = test system: THP-1; assay: Antiinflammatory activity in human THP1 cells assessed as inhibition of LPS-stimulated TNF-alpha release at 100 uM incubated for 1 hr prior to LPS challenge measured after 24 hrs by sandwich ELISA relative to untreated control; format: functional; procedure, shortened: as §2
[10] = test system: THP-1; assay: Antiinflammatory activity in human THP1 cells assessed as inhibition of LPS-stimulated TNF-alpha release at 50 uM incubated for 1 hr prior to LPS challenge measured after 24 hrs by sandwich ELISA relative to untreated control; format: functional; procedure, shortened: as §2
[11] = test system: THP-1; assay: Antiinflammatory activity in human THP1 cells assessed as inhibition of LPS-stimulated TNF-alpha release incubated for 1 hr prior to LPS challenge measured after 24 hrs by sandwich ELISA; format: functional, cell-based; procedure, shortened: as §2
[12] = Antioxidant activity assessed as galvinoxyl free radical scavenging activity after 20 mins; format: functional

Question: Which results are given for `COc1ccc2c(c1O)CCc1cc(O)cc(OC)c1-2`?
Answer: fold change (FC) [1]: 1; IC50 [2]: 32.5 µg/mL (≈ 119 µM); fold change (FC) [3]: 1.3; fold change (FC) [4]: 1.3; IC50 [5]: 15.62 µg/mL (≈ 57.4 µM); inhibition at 10 µM [6]: 31%; fold change (FC) [7]: 1.2; inhibition at 1 µM [8]: 19.5%; inhibition at 100 µM [9]: 83%; inhibition at 50 µM [10]: 70%; inhibition [11]: Dose-dependent effect; IC50 [12]: 17.04 µg/mL (≈ 62.6 µM)

Question: Which “fold change (FC)” value [1] does the source give for `c1ccc2c(c1)ccc1ccccc12` [PHENANTHRENE] here?
Answer: 1.1

Question: And the IC50 [2]?
Answer: > 100 µg/mL

Question: And the “fold change (FC)” value [3]?
Answer: 1.4

Question: What about the “fold change (FC)” value [4] of the same compound?
Answer: 1.3

Question: What about the IC50 [5] of the same compound?
Answer: > 100 µg/mL

Question: What about the inhibition at 10 µM [6] of the same compound?
Answer: 0%

Question: And the “fold change (FC)” value [7]?
Answer: 1.2

Question: And the inhibition at 1 µM [8]?
Answer: 0%

Question: What about the inhibition at 100 µM [9] of the same compound?
Answer: 8.5%

Question: What about the inhibition at 50 µM [10] of the same compound?
Answer: 6%

Question: And the IC50 [12]?
Answer: > 100 µg/mL

Question: What does the source list for `c1ccc2c(c1)CCc1ccccc1-2`?
Answer: fold change (FC) [1]: 1.2; IC50 [2]: > 100 µg/mL; fold change (FC) [3]: 1.6; fold change (FC) [4]: 1.5; IC50 [5]: > 100 µg/mL; inhibition at 10 µM [6]: 0%; fold change (FC) [7]: 1.3; inhibition at 1 µM [8]: 0%; inhibition at 100 µM [9]: 14.5%; inhibition at 50 µM [10]: 5%; IC50 [12]: > 100 µg/mL

Question: With `COc1cc2c(c(OC)c1O)-c1ccc(O)cc1CC2` [FLAVANTHRIDIN] as the compound, how does the “fold change (FC)” value [1] read?
Answer: 1.2

Question: What about the IC50 [2] of the same compound?
Answer: 10.28 µg/mL (≈ 37.8 µM)

Question: And the “fold change (FC)” value [3]?
Answer: 1.4

Question: What about the “fold change (FC)” value [4] of the same compound?
Answer: 1.4

Question: And the IC50 [5]?
Answer: 11.72 µg/mL (≈ 43 µM)

Question: And the inhibition at 10 µM [6]?
Answer: 17.5%

Question: And the “fold change (FC)” value [7]?
Answer: 1.3

Question: And the inhibition at 1 µM [8]?
Answer: 8%

Question: And the inhibition at 100 µM [9]?
Answer: 64%

Question: And the inhibition at 50 µM [10]?
Answer: 47%

Question: And the inhibition [11]?
Answer: Dose-dependent effect

Question: And the IC50 [12]?
Answer: 11.66 µg/mL (≈ 42.8 µM)

Question: With `Cc1cc(C(C)(C)C)c(O)c(C(C)(C)C)c1` [BUTYLATED HYDROXYTOLUENE] as the compound, how does the IC50 [2] read?
Answer: 31.51 µg/mL (≈ 143 µM)

Question: What about the IC50 [5] of the same compound?
Answer: 36.11 µg/mL (≈ 164 µM)

Question: What about the IC50 [12] of the same compound?
Answer: 43.7 µg/mL (≈ 198 µM)

Question: With `COc1cc2ccc3cc(O)ccc3c2c(OC)c1O` as the compound, how does the “fold change (FC)” value [1] read?
Answer: 1

Question: What about the IC50 [2] of the same compound?
Answer: 11.18 µg/mL (≈ 41.4 µM)

Question: And the “fold change (FC)” value [3]?
Answer: 1.4

Question: And the “fold change (FC)” value [4]?
Answer: 1.3

Question: What about the IC50 [5] of the same compound?
Answer: 13.39 µg/mL (≈ 49.5 µM)

Question: What about the inhibition at 10 µM [6] of the same compound?
Answer: 15.5%

Question: And the “fold change (FC)” value [7]?
Answer: 1.1

Question: What about the inhibition at 1 µM [8] of the same compound?
Answer: 3.5%

Question: And the inhibition at 100 µM [9]?
Answer: 67.5%

Question: What about the inhibition at 50 µM [10] of the same compound?
Answer: 34%

Question: What about the inhibition [11] of the same compound?
Answer: Dose-dependent effect

Question: What about the IC50 [12] of the same compound?
Answer: 11.79 µg/mL (≈ 43.6 µM)

Question: With `O=C1O[C@H]([C@@H](O)CO)C(O)=C1O` [ASCORBIC ACID] as the compound, how does the IC50 [2] read?
Answer: 15.12 µg/mL (≈ 85.8 µM)

Question: And the IC50 [5]?
Answer: 29.17 µg/mL (≈ 166 µM)

Question: And the IC50 [12]?
Answer: 5.23 µg/mL (≈ 29.7 µM)

Question: For `Oc1cc(O)c2c(c1)OC(c1ccc(O)c(O)c1)C(O)C2` (stereo unspecified) [CATECHIN], which IC50 [2] is on record?
Answer: 15.6 µg/mL (≈ 53.7 µM)

Question: What about the IC50 [5] of the same compound?
Answer: 11.46 µg/mL (≈ 39.5 µM)

Question: What about the IC50 [12] of the same compound?
Answer: 18.03 µg/mL (≈ 62.1 µM)

Question: For `COc1cc(/C=C/C(=O)CC(=O)/C=C/c2ccc(O)c(OC)c2)ccc1O` [CURCUMIN], which “fold change (FC)” value [1] is on record?
Answer: 0.5

Question: And the IC50 [2]?
Answer: 11.41 µg/mL (≈ 31 µM)

Question: What about the “fold change (FC)” value [3] of the same compound?
Answer: 1.8

Question: And the “fold change (FC)” value [4]?
Answer: 1.5

Question: What about the IC50 [5] of the same compound?
Answer: 28.3 µg/mL (≈ 76.8 µM)

Question: And the inhibition at 10 µM [6]?
Answer: 38%

Question: And the “fold change (FC)” value [7]?
Answer: 0.9

Question: What about the inhibition at 1 µM [8] of the same compound?
Answer: 1.5%

Question: What about the inhibition at 100 µM [9] of the same compound?
Answer: 102%

Question: And the inhibition at 50 µM [10]?
Answer: 95.5%

Question: And the inhibition [11]?
Answer: Dose-dependent effect

Question: What about the IC50 [12] of the same compound?
Answer: 17.03 µg/mL (≈ 46.2 µM)

Question: With `COc1cc(O)c2c(c1)CCc1c-2ccc(OC)c1O` as the compound, how does the “fold change (FC)” value [1] read?
Answer: 1.1

Question: What about the IC50 [2] of the same compound?
Answer: 27.8 µg/mL (≈ 102 µM)

Question: What about the “fold change (FC)” value [3] of the same compound?
Answer: 1.5

Question: And the “fold change (FC)” value [4]?
Answer: 1.4

Question: What about the IC50 [5] of the same compound?
Answer: 16.98 µg/mL (≈ 62.4 µM)

Question: And the inhibition at 10 µM [6]?
Answer: 30%

Question: And the “fold change (FC)” value [7]?
Answer: 1.2

Question: What about the inhibition at 1 µM [8] of the same compound?
Answer: 9%

Question: And the inhibition at 100 µM [9]?
Answer: 94%

Question: What about the inhibition at 50 µM [10] of the same compound?
Answer: 79%

Question: And the inhibition [11]?
Answer: Dose-dependent effect

Question: What about the IC50 [12] of the same compound?
Answer: 17.97 µg/mL (≈ 66 µM)
